Experimental data published in ChEMBL document CHEMBL1909534, “Solvent-free, microwave assisted Knoevenagel condensation of novel 2,5-disubstituted indole analogues and their biological evaluation” (Eur J Med Chem, 2011).
Calls of active or inactive are those of the source. The calls are words filed in the database; no cut-off is given here.

Columns and labels:
[1] = Antioxidant activity assessed as equivalents of ascorbic acid at 10 to 500 ug after 90 mins; type: functional
Outline: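 Phosphomolybdenum method: 10, 50 and 500 μg samples mixed with 1.9 mL reagent (0.6 M sulfuric acid, 28 mM sodium phosphate, 4 mM ammonium molybdate), held 90 min at 95 °C, cooled, A695 read against blank. Values are μg ascorbic acid equivalents per mg, taken from an ascorbic acid standard curve.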

[2] = system: Radical scavenging activity; assay: Antioxidant activity assessed as DPPH free radical scavenging activity after 20 mins; type: functional
Outline: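 DPPH method: samples at 10, 50 and 100 μg/100 μl made up to 100 μl with MeOH, mixed with 5 mL 0.1 mM methanolic DPPH, shaken, left 20 min at 27 °C; A517 read against control without sample. % scavenging = (control OD − sample OD)/control OD × 100. BHA as standard.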

HEp-2 = assay: Cytotoxicity against human Hep2 cells by MTT assay; type: functional, cell-based
Outline: (§1)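 Cells grown in RPMI 1640 with 10% FCS, penicillin 100 U/mL and streptomycin 100 μg/mL at 37 °C, 5% CO₂. Seeded at 1 × 10⁵ cells/well. Compounds diluted in DMSO, tested at 0–100 µg/mL. Viability read by MTT kit, with medium-only wells as control. IC50 derived by non-linear regression from three independent experiments.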

HeLa = assay: Cytotoxicity against human HeLa cells by MTT assay; type: functional, cell-based; outline: as §1
[3] = Antioxidant activity assessed as ferric ion reducing ability at after 20 mins by spectrophotometric analysis; type: functional
Outline: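 10, 50 and 500 μg samples in 2.5 mL 200 mmol/L sodium phosphate pH 6.6 plus 2.5 mL 1% potassium ferricyanide, 20 min at 50 °C. Then 2.5 mL 10% TCA added; 5 mL of this mixed with 5 mL water and 1 mL 0.1% FeCl3, and A700 read. BHA as standard.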

A549 = assay: Cytotoxicity against human A549 cells by MTT assay; type: functional, cell-based; outline: as §1

| SMILES | Activity [1] | Activity [2] | IC50 (HEp-2) [µM] | IC50 (HeLa) [µM] | Activity [3] | IC50 (A549) [µM] |
| --- | --- | --- | --- | --- | --- | --- |
| Cc1ccc2[nH]c(-c3ccccc3)c(C=C3C(=O)NC(=S)NC3=O)c2c1 | Active | inactive | > 100 | > 100 | Dose-dependent effect | > 100 |
| COc1cccc2c1C(=O)c1c(O)c3c(c(O)c1C2=O)C[C@@](O)(C(=O)CO)C[C@@H]3O[C@H]1C[C@H](N)[C@H](O)[C@H](C)O1 [DOXORUBICIN] | – | – | 8.7 | 0.71 | – | 0.7 |
| CC1=NNC(=O)/C1=C/c1c(-c2ccccc2)[nH]c2ccc(Cl)cc12 | Active | Dose-dependent effect | 7.9 | 2.1 | Dose-dependent effect | 1 |
| O=C1NC(=O)C(=Cc2c(-c3ccccc3)[nH]c3ccc(Cl)cc23)C(=O)N1 | Active | Dose-dependent effect | > 100 | 30 | Dose-dependent effect | 27 |
| O=C1NC(=O)/C(=C/c2c[nH]c3ccccc23)S1 | Active | Dose-dependent effect | > 100 | 60.7 | Dose-dependent effect | 87.7 |
| O=C1NC(=S)NC(=O)C1=Cc1c[nH]c2ccccc12 | Active | Dose-dependent effect | > 100 | 63 | Dose-dependent effect | 52.3 |
| O=C1NC(=S)NC(=O)C1=Cc1c(-c2ccccc2)[nH]c2ccc(Cl)cc12 | Active | Dose-dependent effect | 45.7 | 23.5 | Dose-dependent effect | 27.5 |
| Cc1ccc2[nH]c(-c3ccccc3)c(C=C3C(=O)NC(=O)NC3=O)c2c1 | Active | inactive | > 100 | > 100 | Dose-dependent effect | > 100 |
| CC1=NNC(=O)/C1=C/c1c[nH]c2ccccc12 | Active | Dose-dependent effect | 1.2 | 33.1 | Dose-dependent effect | 3.4 |
| Cc1ccc2[nH]c(-c3ccccc3)c(/C=C3\SC(=O)NC3=O)c2c1 | Active | inactive | > 100 | > 100 | Dose-dependent effect | > 100 |
| O=C1NC(=O)C(=Cc2c[nH]c3ccccc23)C(=O)N1 | Active | Dose-dependent effect | > 100 | 74 | Dose-dependent effect | 77.4 |
| CC1=NNC(=O)/C1=C/c1c(-c2ccccc2)[nH]c2ccc(C)cc12 | Active | inactive | 26.3 | > 100 | Dose-dependent effect | 7.7 |
| O=C1NC(=O)/C(=C/c2c(-c3ccccc3)[nH]c3ccc(Cl)cc23)S1 | Active | Dose-dependent effect | 12.1 | 7 | Dose-dependent effect | 4.5 |
